Source: ChEMBL document CHEMBL3627660, “Tetrafluorophenoxymethyl ketone cruzain inhibitors with improved pharmacokinetic properties as therapeutic leads for Chagas' disease” (Bioorg Med Chem Lett, 2015)

Legend:
Trypanosoma cruzi = test: Antitrypanosomal activity against Trypanosoma cruzi infected in C2C12 cells after 72 hrs by DAPI staining; assay type: functional, organism-based; settings: C2C12, 72 h
Cruzipain = Cruzipain (Trypanosoma cruzi, UniProt P25779); test: Inhibition of Trypanosoma cruzi recombinant cruzain using Z-FR-AMC as substrate after 5 mins by fluorescence assay
Chain of Cruzipain (P25779 whole entry): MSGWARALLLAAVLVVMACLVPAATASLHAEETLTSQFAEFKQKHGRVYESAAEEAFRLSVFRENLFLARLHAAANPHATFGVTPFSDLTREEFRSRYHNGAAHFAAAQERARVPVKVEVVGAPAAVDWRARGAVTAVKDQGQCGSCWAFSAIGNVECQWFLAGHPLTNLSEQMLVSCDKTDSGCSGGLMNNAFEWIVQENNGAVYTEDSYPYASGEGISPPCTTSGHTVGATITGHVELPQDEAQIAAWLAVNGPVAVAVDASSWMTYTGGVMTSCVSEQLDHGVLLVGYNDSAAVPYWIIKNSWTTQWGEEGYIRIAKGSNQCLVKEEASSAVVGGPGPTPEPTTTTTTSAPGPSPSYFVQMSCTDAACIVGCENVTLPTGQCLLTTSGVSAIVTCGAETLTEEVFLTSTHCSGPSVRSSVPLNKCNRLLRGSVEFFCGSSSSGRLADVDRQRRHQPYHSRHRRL

[1] = Clearance in mouse at 10 mg/kg, iv; assay type: ADME, organism-based; settings: in vivo
Method in brief: (§1)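 Mouse PK study with two dosing arms: 40 mg/kg orally and 10 mg/kg intravenously. The parameters derived were AUC, T1/2, CL, Vss and F%.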

[2] = AUC in mouse at 10 mg/kg, iv; assay type: ADME, organism-based; settings: in vivo
[3] = Half life in mouse at 10 mg/kg, iv; assay type: ADME, organism-based; settings: in vivo; method in brief: as §1
[4] = Volume of distribution at steady state in mouse at 10 mg/kg, iv; assay type: ADME, organism-based; settings: in vivo, read-out: Vdss; method in brief: as §1
[5] = Cmax in mouse at 40 mg/kg, po; assay type: ADME, organism-based; design: dose 40 mg/kg, route oral; settings: in vivo
Method in brief: (§2)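 In vivo mouse pharmacokinetic study with two arms, intravenous at 10 mg/kg and oral at 40 mg/kg. Exposure parameters derived were AUC, T1/2, CL, Vss and oral bioavailability (F%).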

Cytochrome P450 3A4 = Cytochrome P450 3A4 (Homo sapiens, UniProt P08684); test: Inhibition of CYP3A4 (unknown origin); assay type: ADME
Chain of Cytochrome P450 3A4 (P08684 whole entry): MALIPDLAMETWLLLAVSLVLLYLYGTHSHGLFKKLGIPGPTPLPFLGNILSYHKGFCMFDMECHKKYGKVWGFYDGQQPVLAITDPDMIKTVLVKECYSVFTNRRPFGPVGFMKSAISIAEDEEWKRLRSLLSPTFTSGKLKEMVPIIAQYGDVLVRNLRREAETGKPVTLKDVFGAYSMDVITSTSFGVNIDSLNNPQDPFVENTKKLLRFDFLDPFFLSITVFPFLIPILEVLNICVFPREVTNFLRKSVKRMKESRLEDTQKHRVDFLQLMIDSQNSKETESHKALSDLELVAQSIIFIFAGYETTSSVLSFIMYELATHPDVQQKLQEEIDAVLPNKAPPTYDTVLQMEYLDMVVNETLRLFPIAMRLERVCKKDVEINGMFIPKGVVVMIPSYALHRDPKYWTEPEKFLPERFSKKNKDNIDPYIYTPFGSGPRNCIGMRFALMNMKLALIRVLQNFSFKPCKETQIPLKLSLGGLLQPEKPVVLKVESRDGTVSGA

MDCK = test: Apparent permeability from apical to basolateral side in MDCK cells assessed as per 10^-6 cells; assay type: ADME, cell-based, Canis lupus familiaris; settings: dog
[6] = AUC in mouse at 40 mg/kg, po; assay type: ADME, organism-based; settings: in vivo
Mus musculus = test: Oral bioavailability in mouse at 40 mg/kg; assay type: ADME, organism-based; settings: in vivo; method in brief: as §1
[7] = Half life in mouse at 40 mg/kg, po; assay type: ADME, organism-based; settings: in vivo; method in brief: as §1
[8] = Cmax in mouse at 10 mg/kg, iv; assay type: ADME, organism-based; design: dose 10 mg/kg, route intravenous; settings: in vivo; method in brief: as §2
[9] = Half life in mice after oral dosing; settings: in vivo

Structure (SMILES) | IC50 (Trypanosoma cruzi) [µM] | IC50 (Cruzipain) [µM] | IC50 (Cytochrome P450 3A4) [µM] | Papp (MDCK) [×10⁻⁶ cm/s] | other results
CC(C)[C@](C)(NCc1ccn2nccc2n1)c1cn(C(CCS(C)(=O)=O)C(=O)COc2c(F)c(F)cc(F)c2F)nn1 (some centres undefined) | 2.34 | 0.467 |  |  | 
COCCC(C(=O)COc1c(F)c(F)cc(F)c1F)n1cc([C@@](C)(NCc2ccc3ncccc3c2)C(C)C)nn1 (some centres undefined) | 0.002 | 0.34 |  |  | 
CCCCC(C(=O)COc1c(F)c(F)cc(F)c1F)n1cc([C@@](C)(NCc2ccc3ncsc3c2)C(C)C)nn1 (some centres undefined) | 0.002 | 0.037 | 0.3 | 2.26 | clearance [1]: 16.6 mL/min/kg; AUC [2]: 9610 ng·h/mL; half-life [3]: 5.67 h; Vd [4]: 6.5 L/kg; Cmax [5]: 1230 ng/mL; AUC [6]: 6570 ng·h/mL; F (Mus musculus): 19.1%; half-life [7]: 3.41 h
CC(C)[C@](C)(NCc1ccc2occc2c1)c1cn(C(CCS(C)(=O)=O)C(=O)COc2c(F)c(F)cc(F)c2F)nn1 (some centres undefined) | 0.003 | 0.88 |  |  | 
CCCCC(C(=O)COc1c(F)c(F)cc(F)c1F)n1cc([C@@](C)(NCc2ccn3nccc3n2)C(C)C)nn1 (some centres undefined) | 0.008 | 0.075 | 0.314 | 15.1 | 
COCCC(C(=O)COc1c(F)c(F)cc(F)c1F)n1cc([C@@](C)(NCc2ccc3ncsc3c2)C2CCCC2)nn1 (some centres undefined) | 0.007 | 0.124 |  |  | 
CCCCC(C(=O)COc1c(F)c(F)cc(F)c1F)n1cc([C@@](C)(NC(=O)c2ccc3ncsc3c2)C(C)C)nn1 (some centres undefined) | 0.65 | 3.59 |  |  | 
COCCC(C(=O)COc1c(F)c(F)cc(F)c1F)n1cc([C@@](C)(NCc2ccc3ncsc3c2)C(C)C)nn1 (some centres undefined) | 0.044 | 0.063 |  |  | 
CCCCC(C(=O)COc1c(F)c(F)cc(F)c1F)n1cc([C@@](C)(NCc2ccc3ncccc3c2)C2CCCC2)nn1 (some centres undefined) | 0.015 | 0.027 | 0.26 | 0.48 | clearance [1]: 19 mL/min/kg; AUC [2]: 8710 ng·h/mL; half-life [3]: 4.2 h; Vd [4]: 5.4 L/kg; AUC [6]: 8100 ng·h/mL; F (Mus musculus): 23%; half-life [7]: 3 h
CCCCC(C(=O)COc1c(F)c(F)cc(F)c1F)n1cc([C@@](C)(NC(=O)c2ccncc2)C(C)C)nn1 (some centres undefined) | 1.6 | 23 |  |  | 
CC(C)[C@](C)(NCc1ccc2ncccc2c1)c1cn(C(CCS(C)(=O)=O)C(=O)COc2c(F)c(F)cc(F)c2F)nn1 (some centres undefined) | 0.38 | 0.56 | 1.2 | 3.49 | 
COCCC(C(=O)COc1c(F)c(F)cc(F)c1F)n1cc([C@@](C)(NCc2ccn3nccc3n2)C2CCCC2)nn1 (some centres undefined) | 0.02 | 2.82 |  |  | 
CCCCC(C(=O)COc1c(F)c(F)cc(F)c1F)n1cc([C@@](C)(NCc2ccc3ncsc3c2)C2CCCC2)nn1 (some centres undefined) | 0.003 | 0.005 |  |  | 
CCCCC(C(=O)COc1c(F)c(F)cc(F)c1F)n1cc([C@@](C)(NC(=O)c2ccc3ncccc3c2)C(C)C)nn1 (some centres undefined) | 0.7 | 1.35 |  |  | 
CCCCC(C(=O)COc1c(F)c(F)cc(F)c1F)n1cc([C@@](C)(NCc2ccc3ncccc3c2)C(C)C)nn1 (some centres undefined) | 0.022 |  | 3.8 | 3.02 | clearance [1]: 36.2 mL/min/kg; AUC [2]: 4670 ng·h/mL; Cmax [8]: 4130 ng/mL; half-life [3]: 2.95 h; Vd [4]: 4.2 L/kg; Cmax [5]: 833 ng/mL; half-life [9]: 3.3 h; AUC [6]: 3860 ng·h/mL; F (Mus musculus): 21%; half-life [7]: 3.34 h
CCCCC(C(=O)COc1c(F)c(F)cc(F)c1F)n1cc([C@@](C)(NCc2ccncc2)C(C)C)nn1 (some centres undefined) | 0.143 | 1.1 |  |  | 
C[C@@](NCc1ccc2occc2c1)(c1cn(C(CCS(C)(=O)=O)C(=O)COc2c(F)c(F)cc(F)c2F)nn1)C1CCCC1 (some centres undefined) | 0.005 | 0.79 |  |  | 
C[C@@](NCc1ccc2ncsc2c1)(c1cn(C(CCS(C)(=O)=O)C(=O)COc2c(F)c(F)cc(F)c2F)nn1)C1CCCC1 (some centres undefined) | 0.01 | 0.025 | 0.2 | 6.8 | 
CC(C)[C@](C)(NCc1ccc2ncsc2c1)c1cn(C(CCS(C)(=O)=O)C(=O)COc2c(F)c(F)cc(F)c2F)nn1 (some centres undefined) | 0.012 | 0.125 |  |  | 
CCCCC(C(=O)COc1c(F)c(F)cc(F)c1F)n1cc([C@@](C)(NCc2ccn3nccc3n2)C2CCCC2)nn1 (some centres undefined) |  | 0.003 | 0.263 | 2.9 | clearance [1]: 30.7 mL/min/kg; AUC [2]: 5370 ng·h/mL; half-life [3]: 3.04 h; Vd [4]: 4.19 L/kg; AUC [6]: 8110 ng·h/mL; F (Mus musculus): 37%; half-life [7]: 2.32 h
